The values below come from ChEMBL document CHEMBL2086248, “Synthesis of some novel 1-(2-naphthyl)-2-(imidazol-1-yl)ethanone oxime ester derivatives and evaluation of their anticonvulsant activity” (Eur J Med Chem, 2012).

Calls of active or inactive are those of the source.

Series [1] deals with Mus musculus. Description: Neurotoxicity in mouse assessed as motor impairment at 100 mg/kg, ip after 4 hrs by rotarod test. In kind it is toxicity, organism-based. Set-up: dose 100 mg/kg, route intraperitoneal. To be noted: in vivo. In outline:
(§1)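 Swiss albino mice (20-24 g) were dosed ip with a suspension in 30% aqueous PEG 400 and tested 0.5 h or 4 h later. They were placed on a knurled wooden rod 1 inch in diameter, rotating at 6 rpm. Toxicity meant failure to stay on the rod for at least 1 min in each of three trials. Scored as number toxic/number tested (4 mice at 0.5 h, 2 at 4 h).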

The test system of series [2] is Mus musculus. Put plainly: Anticonvulsant activity in mouse assessed as protection against maximal electroshock-induced seizures at 100 mg/kg, ip after 4 hrs. Set-up: dose 100 mg/kg. In kind it is functional, organism-based. In outline:
(§2)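 Swiss albino mice (20-24 g) received an ip suspension in 30% aqueous PEG 400 and were tested 0.5 h and 4 h after dosing. Shock was delivered through corneal electrodes from a constant current unit, with 0.9% saline dropped into the eyes first. Protection meant abolition of the hind limb tonic extension. Scored as number protected/number tested, one mouse per dose and time.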

Series [3] relates to Mus musculus. Description: Anticonvulsant activity in mouse assessed as protection against subcutaneous pentylenetetrazole-induced seizures at 300 mg/kg, ip after 4 hrs. In kind it is functional, organism-based. Details: dose 300 mg/kg. The gist of the method: (§3)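 Swiss albino mice (20-24 g) were dosed ip with a suspension in 30% aqueous PEG 400 and challenged 0.5 h or 4 h later. Protection meant no threshold seizure (clonic spasms lasting at least 5 s). Scored as number protected/number tested, one mouse per dose and time.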

Series [4] concerns Mus musculus. Put plainly: Neurotoxicity in mouse assessed as motor impairment at 30 mg/kg, ip after 0.5 hrs by rotarod test. In kind it is toxicity, organism-based. Details: dose 30 mg/kg, route intraperitoneal. To be noted: in vivo. The gist of the method:
as §1

Series [5] concerns Mus musculus. Put plainly: Anticonvulsant activity in mouse assessed as protection against subcutaneous pentylenetetrazole-induced seizures at 300 mg/kg, ip after 0.5 hrs. In kind it is functional, organism-based. Details: dose 300 mg/kg. The gist of the method:
as §3

The subject of series [6] is Mus musculus. Put plainly: Anticonvulsant activity in mouse assessed as protection against subcutaneous pentylenetetrazole-induced seizures at 100 mg/kg, ip after 4 hrs. In kind it is functional, organism-based. Details: dose 100 mg/kg. The gist of the method: as §3
Series [7] relates to Mus musculus. Put plainly: Neurotoxicity in mouse assessed as motor impairment at 300 mg/kg, ip after 4 hrs by rotarod test. In kind it is toxicity, organism-based. Details: dose 300 mg/kg, route intraperitoneal. To be noted: in vivo. The gist of the method: as §1
Series [8] concerns Mus musculus. Description: Anticonvulsant activity in mouse assessed as protection against maximal electroshock-induced seizures at 300 mg/kg, ip after 0.5 hrs. In kind it is functional, organism-based. Details: dose 300 mg/kg. In outline: as §2
Series [9] relates to Mus musculus. Description: Anticonvulsant activity in mouse assessed as protection against subcutaneous pentylenetetrazole-induced seizures at 30 mg/kg, ip after 4 hrs. In kind it is functional, organism-based. Set-up: dose 30 mg/kg. In outline: as §3
The subject of series [10] is Mus musculus. Description: Anticonvulsant activity in mouse assessed as protection against subcutaneous pentylenetetrazole-induced seizures at 30 mg/kg, ip after 0.5 hrs. In kind it is functional, organism-based. Set-up: dose 30 mg/kg. In outline:
as §3

Series [11] has as its system Mus musculus. Description: Anticonvulsant activity in mouse assessed as protection against maximal electroshock-induced seizures at 100 mg/kg, ip after 0.5 hrs. Details: dose 100 mg/kg. In kind it is functional, organism-based. In outline: as §2
Series [12] relates to Mus musculus. Description: Neurotoxicity in mouse assessed as motor impairment at 30 mg/kg, ip after 4 hrs by rotarod test. As to conditions: in vivo. In kind it is toxicity, organism-based. Set-up: dose 30 mg/kg, route intraperitoneal. In outline: as §1
Series [13] has as its system Mus musculus. Put plainly: Neurotoxicity in mouse assessed as motor impairment at 300 mg/kg, ip after 0.5 hrs by rotarod test. In kind it is toxicity, organism-based. Details: dose 300 mg/kg, route intraperitoneal. To be noted: in vivo. The gist of the method:
as §1

For series [14], the system named is Mus musculus. Put plainly: Neurotoxicity in mouse assessed as motor impairment at 100 mg/kg, ip after 0.5 hrs by rotarod test. In kind it is toxicity, organism-based. Details: dose 100 mg/kg, route intraperitoneal. As to conditions: in vivo. In outline: as §1
The subject of series [15] is Mus musculus. Put plainly: Anticonvulsant activity in mouse assessed as protection against maximal electroshock-induced seizures at 30 mg/kg, ip after 0.5 hrs. In kind it is functional, organism-based. Details: dose 30 mg/kg. In outline:
as §2

The test system of series [16] is Mus musculus. Description: Anticonvulsant activity in mouse assessed as protection against subcutaneous pentylenetetrazole-induced seizures at 100 mg/kg, ip after 0.5 hrs. In kind it is functional, organism-based. Details: dose 100 mg/kg. In outline:
as §3

Series [17] relates to Mus musculus. Description: Anticonvulsant activity in mouse assessed as protection against maximal electroshock-induced seizures at 30 mg/kg, ip after 4 hrs. In kind it is functional, organism-based. Details: dose 30 mg/kg. The gist of the method: as §2
For series [18], the system named is Mus musculus. Description: Anticonvulsant activity in mouse assessed as protection against maximal electroshock-induced seizures at 300 mg/kg, ip after 4 hrs. In kind it is functional, organism-based. Details: dose 300 mg/kg. The gist of the method:
as §2

On to `COc1cccc(C(=O)O/N=C(\Cn2ccnc2)c2ccc3ccccc3c2)c1`, for which the Activity result with Mus musculus [1], in the series on Mus musculus [4], in the series with Mus musculus [7], in the series with Mus musculus [12], in the series on Mus musculus [13] and with Mus musculus [14] was “Non-toxic” throughout. The outcome in the series with Mus musculus [2], with Mus musculus [3], in the series on Mus musculus [5], in the series with Mus musculus [6], in the series with Mus musculus [9] and with Mus musculus [10] was inactive. The outcome in the series on Mus musculus [11], with Mus musculus [15], in the series on Mus musculus [16], in the series with Mus musculus [17] and in the series on Mus musculus [18] was inactive. For the same compound, in the series on Mus musculus [8], the result was Active.
On to `Cl.O=C(O/N=C(\Cn1ccnc1)c1ccc2ccccc2c1)c1ccc(-c2ccccc2)cc1`, for which the Activity entry with Mus musculus [1], in the series on Mus musculus [4], in the series on Mus musculus [7], in the series on Mus musculus [12], in the series on Mus musculus [13] and in the series with Mus musculus [14] was “Non-toxic” throughout. Further, the outcome in the series on Mus musculus [2], with Mus musculus [3], in the series with Mus musculus [5], with Mus musculus [6], in the series with Mus musculus [8] and in the series on Mus musculus [9] was inactive. Besides, the result in the series on Mus musculus [10], in the series with Mus musculus [11], in the series on Mus musculus [15], in the series with Mus musculus [16] and with Mus musculus [17] was inactive. In addition, the outcome with Mus musculus [18] was Active.
For `O=C(O/N=C(\Cn1ccnc1)c1ccc2ccccc2c1)c1cccc([N+](=O)[O-])c1`, the Activity entry with Mus musculus [1], in the series with Mus musculus [4], in the series on Mus musculus [7], in the series with Mus musculus [12], in the series with Mus musculus [13] and with Mus musculus [14] was “Non-toxic” each time. Further, the result in the series on Mus musculus [2], with Mus musculus [3], in the series on Mus musculus [5], in the series with Mus musculus [6], in the series on Mus musculus [8] and with Mus musculus [9] was inactive. Moreover, the outcome with Mus musculus [10], in the series on Mus musculus [11], with Mus musculus [15], in the series on Mus musculus [16] and in the series on Mus musculus [17] was inactive. In addition, in the series on Mus musculus [18], the outcome was Active.
`CCCCC(=O)O/N=C(\Cn1ccnc1)c1ccc2ccccc2c1.Cl`: the Activity result with Mus musculus [1], in the series on Mus musculus [4], with Mus musculus [7], with Mus musculus [12], in the series on Mus musculus [13] and in the series on Mus musculus [14] was “Non-toxic” throughout. The result with Mus musculus [2], in the series on Mus musculus [3], in the series on Mus musculus [5], in the series with Mus musculus [6], with Mus musculus [9] and in the series with Mus musculus [10] was inactive. The result in the series on Mus musculus [16], with Mus musculus [17] and with Mus musculus [18] was inactive. The outcome with Mus musculus [8], in the series on Mus musculus [11] and in the series on Mus musculus [15] was Active.
On to `Cc1ccccc1C(=O)O/N=C(\Cn1ccnc1)c1ccc2ccccc2c1`, for which the Activity entry in the series with Mus musculus [1], with Mus musculus [4], in the series on Mus musculus [7], in the series on Mus musculus [12], with Mus musculus [13] and in the series with Mus musculus [14] was “Non-toxic” throughout. Besides, the outcome with Mus musculus [2], in the series with Mus musculus [3], in the series with Mus musculus [5], in the series on Mus musculus [6], with Mus musculus [9] and in the series on Mus musculus [10] was inactive. The result in the series with Mus musculus [11], with Mus musculus [15], in the series with Mus musculus [16] and in the series with Mus musculus [17] was inactive. Besides, the result with Mus musculus [8] and in the series with Mus musculus [18] was Active.
`COc1ccccc1C(=O)O/N=C(\Cn1ccnc1)c1ccc2ccccc2c1`: the Activity entry in the series on Mus musculus [1], with Mus musculus [4], in the series on Mus musculus [7], in the series on Mus musculus [12], in the series with Mus musculus [13] and in the series on Mus musculus [14] was “Non-toxic” each time. In addition, the outcome in the series with Mus musculus [2], in the series with Mus musculus [5], in the series with Mus musculus [8], in the series with Mus musculus [11], in the series on Mus musculus [16] and with Mus musculus [17] was Active. For the same compound, the result with Mus musculus [18] was Active. Besides, the result in the series with Mus musculus [3], with Mus musculus [6], with Mus musculus [9], in the series on Mus musculus [10] and in the series on Mus musculus [15] was inactive.
On to `Cc1cccc(C(=O)O/N=C(\Cn2ccnc2)c2ccc3ccccc3c2)c1`, for which the Activity entry with Mus musculus [1], with Mus musculus [4], in the series with Mus musculus [7], in the series on Mus musculus [12], in the series on Mus musculus [13] and in the series on Mus musculus [14] was “Non-toxic” in each case. Also, the result with Mus musculus [2], in the series on Mus musculus [6], in the series on Mus musculus [8], in the series on Mus musculus [9], with Mus musculus [10] and with Mus musculus [11] was inactive. Further, the result with Mus musculus [15], in the series on Mus musculus [16], in the series on Mus musculus [17] and with Mus musculus [18] was inactive. Besides, the result with Mus musculus [3] and in the series on Mus musculus [5] was Active.
On to `O=C(O/N=C(\Cn1ccnc1)c1ccc2ccccc2c1)c1ccccc1Cl`, for which the Activity result in the series on Mus musculus [1], in the series with Mus musculus [4], with Mus musculus [7], in the series with Mus musculus [12], with Mus musculus [13] and with Mus musculus [14] was “Non-toxic” each time. Also, the result in the series on Mus musculus [2], in the series on Mus musculus [3], with Mus musculus [5], in the series on Mus musculus [6], in the series with Mus musculus [9] and with Mus musculus [10] was inactive. The result in the series on Mus musculus [15], with Mus musculus [16], with Mus musculus [17] and in the series on Mus musculus [18] was inactive. Further, the outcome in the series with Mus musculus [8] and in the series on Mus musculus [11] was Active.
For `Cl.O=C(ON=C(Cn1ccnc1)c1ccc2ccccc2c1)C1CCCCC1` (mixture of isomers), the Activity result in the series with Mus musculus [1], with Mus musculus [4], in the series on Mus musculus [7], with Mus musculus [12], in the series with Mus musculus [13] and in the series on Mus musculus [14] was “Non-toxic” each time. Also, the result in the series on Mus musculus [2], in the series with Mus musculus [3], with Mus musculus [6], with Mus musculus [9], in the series with Mus musculus [10] and with Mus musculus [15] was inactive. The result in the series with Mus musculus [17] and in the series on Mus musculus [18] was inactive. Further, the result with Mus musculus [5], in the series on Mus musculus [8], in the series with Mus musculus [11] and in the series with Mus musculus [16] was Active.
